Measurements from different studies.
Target: Serine/threonine-protein kinase 4 (STK4, Homo sapiens, UniProt Q13043)
Residues used in one study (Q13043 1-487): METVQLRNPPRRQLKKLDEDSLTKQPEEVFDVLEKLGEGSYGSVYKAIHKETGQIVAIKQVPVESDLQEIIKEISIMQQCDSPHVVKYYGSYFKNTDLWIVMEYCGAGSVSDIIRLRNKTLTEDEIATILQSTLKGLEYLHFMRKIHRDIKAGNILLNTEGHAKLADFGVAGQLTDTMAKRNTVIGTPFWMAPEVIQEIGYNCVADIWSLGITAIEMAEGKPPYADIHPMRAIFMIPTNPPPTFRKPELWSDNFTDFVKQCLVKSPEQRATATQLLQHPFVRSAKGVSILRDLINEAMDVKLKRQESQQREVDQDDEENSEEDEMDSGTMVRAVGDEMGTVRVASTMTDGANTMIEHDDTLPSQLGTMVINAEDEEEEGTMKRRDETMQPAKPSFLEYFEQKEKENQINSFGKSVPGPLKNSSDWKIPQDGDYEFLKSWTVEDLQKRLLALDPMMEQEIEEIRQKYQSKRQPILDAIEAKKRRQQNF

Cn1cc(-c2cc(F)cc(N3CCn4c(cc5c4CCCC5)C3=O)c2CO)cc(Nc2ccc(N3CCN(C4COC4)CC3)cn2)c1=O
inhibition (enzyme activity; inhibitor; 0.1 µM): 13%

CC(C)(C)c1cc(C=C(C#N)C#N)cc(Br)c1O
remaining activity (enzyme activity; inhibitor; 0.5 µM): 90.5%

Cc1nn(C)cc1-c1nc2c(N3CCN(Cc4ccc(Cl)cc4)CC3)c(Cl)cnc2[nH]1
remaining binding (binding; competition with immobilised ligand; 1 µM): 100%

Cn1cc(-c2cccc(N3CCc4c(sc5c4CC(C)(C)C5)C3=O)c2CO)cc(Nc2ccncn2)c1=O
inhibition (enzyme activity; inhibitor; 1 µM): -4%

Cn1cncc1[C@](O)(COc1ccc(C#N)cc1-c1ccc(OC(F)(F)F)cc1)c1ccc(C#N)cc1
remaining binding (cell-free assay; competition with immobilised ligand; 1 µM): 86%

C#Cc1n[nH]c2c(-c3cn(C(C)c4ccccn4)c(=O)[nH]c3=O)cc(F)cc12 (stereo not drawn)
inhibition (enzyme activity; inhibitor; 1 µM): 3.7%

Nc1ncc(-c2nc(N3CCOCC3)nc(N3CCOCC3)n2)c(C(F)F)n1
remaining binding (binding; competition with immobilised ligand; 10 µM): 86%

NC(=O)c1cccc(-c2c[nH]c3ncnc(N4CCOCC4)c23)c1
ΔTm (thermal stability; DSF; 20 µM): > 8 °C

COc1ncccc1-c1cnn2ccc(N3CCN(C(=O)OC(C)C)CC3)nc12
remaining binding (binding; competition with immobilised ligand; 1 µM): 40%

C#Cc1n[nH]c2c(-c3cn([C@@H](C)c4ccccc4)c(=O)[nH]c3=O)cc(F)cc12
inhibition (enzyme activity; inhibitor; 0.1 µM): -0.9%

Clc1cccc(-c2c[nH]c3nccc(N4CCOCC4)c23)c1
ΔTm (thermal stability; DSF; 20 µM): > 8 °C

O=c1[nH]c2ccccc2n1C1CCN(Cc2ccc(-c3[nH]c4cc5ncnc5cc4nc3-c3ccccc3)cc2)CC1
remaining signal (cell-free assay; 0.5 µM): 95.2%
